Results: publication PMC3461162 (British Journal of Cancer, 2012)
Entries after “also recorded” stand apart in the source; their conditions may differ.

Legend:
[1] = system: advanced solid tumours or lymphomas; experiment: Tumour response by RECIST v1.0; assay type: in vivo, human
Outline: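 Patients got a single oral dose on day 1, then continuous twice-daily dosing until disease progression or unmanageable toxicity. Baseline RECIST assessment used CT or MRI of chest, abdomen and pelvis before treatment, repeated every 8 weeks.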

[2] = Phase I dose-escalation safety and tolerability: adverse events, DLTs, MTD; assay type: in vivo, human
Outline: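 Multicentre, open-label, dose-escalation study. A single oral dose on day 1 was followed one week later by continuous twice-daily dosing, starting at 10 mg. The first three cohorts got solution, later cohorts tablets. AEs were graded by CTC v3.0 from consent to 30 days after stopping. DLT: a CTC grade 3 AE, or a laboratory abnormality with clinical signs, within 42 days (extended from 35). MTD: last dose below the non-tolerated dose.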

[3] = 10 mg BID solution (n=5), CTCAE grade 1–2
[4] = 10 mg BID solution (n=5), CTCAE grade ⩾3
[5] = 20 mg BID solution (n=3), CTCAE grade 1–2
[6] = 20 mg BID solution (n=3), CTCAE grade ⩾3
[7] = 40 mg BID solution (n=6), CTCAE grade 1–2
[8] = 40 mg BID solution (n=6), CTCAE grade ⩾3
[9] = 40 mg BID tablet (n=7), CTCAE grade 1–2
[10] = 40 mg BID tablet (n=7), CTCAE grade ⩾3
[11] = 60 mg BID tablet (n=7), CTCAE grade 1–2

Structure (SMILES): COc1ccc(-c2ccc3c(N4CCOC[C@@H]4C)nc(N4CCOC[C@@H]4C)nc3n2)cc1CO [AZD8055]
- Patients with stable disease for ⩾4 months ([1]; 10 mg BID): 1/5
- Patients with stable disease for ⩾4 months ([1]; 60 mg BID): 1/7
- Patients with stable disease for ⩾4 months ([1]; 90 mg BID): 1/11
- Patients with stable disease for ⩾4 months ([1]; all cohorts): Seven
- RECIST complete or partial responses ([1]; all cohorts): no RECIST responses were seen; also recorded: No complete or partial responses were observed
- Duration of stable disease, range ([1]; seven patients with stable disease for ⩾4 months): 115 to 398 days
- Fatigue: patients with AZD8055-related AE, n (%) [2, 3]: 1 (20) %
- Hyperglycaemia: patients with AZD8055-related AE, n (%) [2, 3]: 0%
- Increased ALT: patients with AZD8055-related AE, n (%) [2, 3]: 1 (20) %
- Increased AST: patients with AZD8055-related AE, n (%) [2, 3]: 1 (20) %
- Increased GGT: patients with AZD8055-related AE, n (%) [2, 3]: 0%
- Nausea: patients with AZD8055-related AE, n (%) [2, 3]: 2 (40) %
- Stomatitis: patients with AZD8055-related AE, n (%) [2, 3]: 0%
- Fatigue: patients with AZD8055-related AE, n (%) [2, 4]: 0%
- Hyperglycaemia: patients with AZD8055-related AE, n (%) [2, 4]: 0%
- Increased ALT: patients with AZD8055-related AE, n (%) [2, 4]: 0%
- Increased AST: patients with AZD8055-related AE, n (%) [2, 4]: 0%
- Increased GGT: patients with AZD8055-related AE, n (%) [2, 4]: 0%
- Nausea: patients with AZD8055-related AE, n (%) [2, 4]: 0%
- Stomatitis: patients with AZD8055-related AE, n (%) [2, 4]: 0%
- Fatigue: patients with AZD8055-related AE, n (%) [2, 5]: 0%
- Hyperglycaemia: patients with AZD8055-related AE, n (%) [2, 5]: 0%
- Increased ALT: patients with AZD8055-related AE, n (%) [2, 5]: 0%
- Increased AST: patients with AZD8055-related AE, n (%) [2, 5]: 0%
- Increased GGT: patients with AZD8055-related AE, n (%) [2, 5]: 0%
- Nausea: patients with AZD8055-related AE, n (%) [2, 5]: 1 (33) %
- Stomatitis: patients with AZD8055-related AE, n (%) [2, 5]: 1 (33) %
- Fatigue: patients with AZD8055-related AE, n (%) [2, 6]: 0%
- Hyperglycaemia: patients with AZD8055-related AE, n (%) [2, 6]: 0%
- Increased ALT: patients with AZD8055-related AE, n (%) [2, 6]: 1 (33) %
- Increased AST: patients with AZD8055-related AE, n (%) [2, 6]: 1 (33) %
- Increased GGT: patients with AZD8055-related AE, n (%) [2, 6]: 0%
- Nausea: patients with AZD8055-related AE, n (%) [2, 6]: 0%
- Stomatitis: patients with AZD8055-related AE, n (%) [2, 6]: 0%
- Patients with DLT (grade 3 rise in transaminases) ([2]; 40 mg BID solution): 1
- Fatigue: patients with AZD8055-related AE, n (%) [2, 7]: 2 (33) %
- Hyperglycaemia: patients with AZD8055-related AE, n (%) [2, 7]: 0%
- Increased ALT: patients with AZD8055-related AE, n (%) [2, 7]: 0%
- Increased AST: patients with AZD8055-related AE, n (%) [2, 7]: 0%
- Increased GGT: patients with AZD8055-related AE, n (%) [2, 7]: 1 (17) %
- Nausea: patients with AZD8055-related AE, n (%) [2, 7]: 0%
- Stomatitis: patients with AZD8055-related AE, n (%) [2, 7]: 1 (17) %
- Fatigue: patients with AZD8055-related AE, n (%) [2, 8]: 0%
- Hyperglycaemia: patients with AZD8055-related AE, n (%) [2, 8]: 0%
- Increased ALT: patients with AZD8055-related AE, n (%) [2, 8]: 1 (17) %
- Increased AST: patients with AZD8055-related AE, n (%) [2, 8]: 1 (17) %
- Increased GGT: patients with AZD8055-related AE, n (%) [2, 8]: 0%
- Nausea: patients with AZD8055-related AE, n (%) [2, 8]: 0%
- Stomatitis: patients with AZD8055-related AE, n (%) [2, 8]: 0%
- Fatigue: patients with AZD8055-related AE, n (%) [2, 9]: 1 (14) %
- Hyperglycaemia: patients with AZD8055-related AE, n (%) [2, 9]: 1 (14) %
- Increased ALT: patients with AZD8055-related AE, n (%) [2, 9]: 0%
- Increased AST: patients with AZD8055-related AE, n (%) [2, 9]: 0%
- Increased GGT: patients with AZD8055-related AE, n (%) [2, 9]: 0%
- Nausea: patients with AZD8055-related AE, n (%) [2, 9]: 1 (14) %
- Stomatitis: patients with AZD8055-related AE, n (%) [2, 9]: 0%
- Fatigue: patients with AZD8055-related AE, n (%) [2, 10]: 0%
- Hyperglycaemia: patients with AZD8055-related AE, n (%) [2, 10]: 0%
- Increased ALT: patients with AZD8055-related AE, n (%) [2, 10]: 1 (14) %
- Increased AST: patients with AZD8055-related AE, n (%) [2, 10]: 0%
- Increased GGT: patients with AZD8055-related AE, n (%) [2, 10]: 0%
- Nausea: patients with AZD8055-related AE, n (%) [2, 10]: 0%
- Stomatitis: patients with AZD8055-related AE, n (%) [2, 10]: 0%
- Fatigue: patients with AZD8055-related AE, n (%) [2, 11]: 1 (14) %
- Hyperglycaemia: patients with AZD8055-related AE, n (%) [2, 11]: 0%
- Increased ALT: patients with AZD8055-related AE, n (%) [2, 11]: 1 (14) %
- Increased AST: patients with AZD8055-related AE, n (%) [2, 11]: 1 (14) %
- Increased GGT: patients with AZD8055-related AE, n (%) [2, 11]: 1 (14) %
- Nausea: patients with AZD8055-related AE, n (%) [2, 11]: 0%
- Stomatitis: patients with AZD8055-related AE, n (%) [2, 11]: 0%
